Test results from ChEMBL document CHEMBL1158573, “Cytotoxic and NF-kappaB inhibitory constituents of Artocarpus rigida” (J Nat Prod, 2010).
The source made the active and inactive calls. The rule behind the calls is not given here.

Experiments:
[1] = molecular target: Transcription factor p65 (Homo sapiens) (UniProt Q04206); experiment: Inhibition of NFkappa p65 isolated from nuclear extract of human HeLa cells assessed as blockade of binding to biotinylated consesus sequence by chemiluminescence assay; type: cell-free
Sequence of Transcription factor p65 (Homo sapiens) (Q04206 whole entry): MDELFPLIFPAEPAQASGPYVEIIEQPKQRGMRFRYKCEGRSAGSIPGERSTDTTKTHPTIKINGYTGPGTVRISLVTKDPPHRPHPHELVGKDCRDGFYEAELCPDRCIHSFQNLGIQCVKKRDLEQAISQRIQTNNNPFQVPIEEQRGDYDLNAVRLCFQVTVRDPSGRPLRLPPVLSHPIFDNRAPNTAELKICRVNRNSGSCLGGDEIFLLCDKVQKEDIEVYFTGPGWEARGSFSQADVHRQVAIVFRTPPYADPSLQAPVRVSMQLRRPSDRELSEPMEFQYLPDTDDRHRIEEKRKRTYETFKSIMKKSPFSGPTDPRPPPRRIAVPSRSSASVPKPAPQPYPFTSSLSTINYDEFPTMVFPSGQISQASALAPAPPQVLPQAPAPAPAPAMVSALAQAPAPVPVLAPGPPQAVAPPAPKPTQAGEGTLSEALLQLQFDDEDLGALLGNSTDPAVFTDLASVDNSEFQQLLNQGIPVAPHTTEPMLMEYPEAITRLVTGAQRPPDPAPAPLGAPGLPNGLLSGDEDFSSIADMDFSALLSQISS
How it was run: (§1)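 ELISA-format transcription factor assay. HeLa nuclear extract was treated with samples, and activated p50 or p65 bound to a biotinylated consensus sequence was detected by chemiluminescence on a plate reader. IC50 reported in μM.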

HT-29 = experiment: Cytotoxicity against human HT-29 cells after 3 days by SRB assay; type: functional; conditions: for EC50: HT-29, 72 h, read-out: ED50 (the source's name)
How it was run: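 HT-29 colon cancer cells, trypsinized and seeded in 96-well plates, treated with compounds in DMSO (DMSO as negative control). Incubated 3 days at 37 °C, 5% CO2, then fixed, 30 min at room temperature, washed, dried overnight, stained with sulforhodamine B. Dye solubilized in tris-base buffer, absorbance read at 515 nm. Cytotoxicity calculated versus DMSO control, reported as ED50 (μM). Paclitaxel as positive control.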

[2] = molecular target: T1, Nuclear factor NF-kappa-B p105 subunit (Homo sapiens) (UniProt P19838); experiment: Inhibition of NFkappa p50 isolated from nuclear extract of human HeLa cells assessed as blockade of binding to biotinylated consesus sequence by chemiluminescence assay; type: cell-free; how it was run: as §1
T1 sequence (whole entry): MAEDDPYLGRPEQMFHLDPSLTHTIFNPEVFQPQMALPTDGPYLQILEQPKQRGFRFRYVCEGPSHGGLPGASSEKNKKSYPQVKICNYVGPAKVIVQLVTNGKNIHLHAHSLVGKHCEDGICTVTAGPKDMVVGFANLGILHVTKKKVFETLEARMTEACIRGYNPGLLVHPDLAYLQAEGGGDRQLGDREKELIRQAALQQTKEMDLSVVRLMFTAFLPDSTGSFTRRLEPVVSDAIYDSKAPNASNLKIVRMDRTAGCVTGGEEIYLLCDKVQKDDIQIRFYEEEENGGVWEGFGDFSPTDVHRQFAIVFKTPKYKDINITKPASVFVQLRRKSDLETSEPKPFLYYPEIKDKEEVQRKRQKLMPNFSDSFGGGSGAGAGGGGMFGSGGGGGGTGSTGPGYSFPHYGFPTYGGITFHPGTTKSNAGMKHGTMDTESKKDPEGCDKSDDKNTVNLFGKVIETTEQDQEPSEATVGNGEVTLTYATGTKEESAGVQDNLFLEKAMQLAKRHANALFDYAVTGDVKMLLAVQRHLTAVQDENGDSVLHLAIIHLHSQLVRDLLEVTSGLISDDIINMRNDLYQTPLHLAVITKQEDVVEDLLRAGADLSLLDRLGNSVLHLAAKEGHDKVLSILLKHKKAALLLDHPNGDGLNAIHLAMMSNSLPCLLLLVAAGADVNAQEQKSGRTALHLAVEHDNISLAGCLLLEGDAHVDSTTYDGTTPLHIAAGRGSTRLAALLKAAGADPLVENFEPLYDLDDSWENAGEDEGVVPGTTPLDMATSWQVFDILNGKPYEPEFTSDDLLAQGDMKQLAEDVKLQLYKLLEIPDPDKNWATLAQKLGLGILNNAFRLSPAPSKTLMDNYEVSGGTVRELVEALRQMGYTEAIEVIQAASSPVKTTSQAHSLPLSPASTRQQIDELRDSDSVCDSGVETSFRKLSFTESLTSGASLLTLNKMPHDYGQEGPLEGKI

Row | Compound | Activity [1] | Activity (HT-29) | Activity [2] | EC50 (HT-29) [µM]
1 | C=C(C)c1cc2c(=O)c3c(O)c(CC=C(C)C)c(O)cc3oc2c2c(O)c3c(c(O)c12)OC(C)(C)C=C3 | inactive | inactive | inactive | –
2 | C=C(C)[C@@H]1CC[C@]2(C(=O)O)CC[C@]3(C)[C@H](CC[C@@H]4[C@@]5(C)CC[C@H](O)C(C)(C)[C@@H]5CC[C@]43C)[C@@H]12 | inactive | inactive | inactive | –
3 | C=C(C)[C@H]1Cc2c(oc3c4c(cc(O)c3c2=O)OC(C)(C)C=C4)-c2c(O)cc(O)c(O)c21 [ARTOBILOXANTHONE] | – | – | – | > 10
4 | C[C@H]1[C@H](C)CC[C@]2(C(=O)O)CC[C@]3(C)C(=CC[C@@H]4[C@@]5(C)CC[C@H](O)C(C)(C)[C@@H]5CC[C@]43C)[C@H]12 | inactive | inactive | inactive | –
5 | COc1cc(O)c2c(=O)c3cc4c5c(c(O)cc(O)c5c3oc2c1)OC4(C)C | inactive | inactive | inactive | –
6 | CC(C)=CCc1c(O)cc2oc3c(cc4c5c(c(O)c(CC=C(C)C)c(O)c53)OC4(C)C)c(=O)c2c1O | inactive | inactive | inactive | –
7 | C=C(C)c1cc2c(=O)c3c(O)c(CC=C(C)C)c(O)cc3oc2c2c1C(=O)C(O)=C(CC=C(C)C)C2=O [ARTORIGIDIN C] | – | – | – | > 10
8 | CC(=O)O[C@H]1C(=O)[C@@]2(C)[C@H]([C@H](OC(=O)c3ccccc3)[C@]3(O)C[C@H](OC(=O)[C@H](O)[C@@H](NC(=O)c4ccccc4)c4ccccc4)C(C)=C1C3(C)C)[C@]1(OC(C)=O)CO[C@@H]1C[C@@H]2O [PACLITAXEL] | – | – | – | 0.0001
9 | CC1(C)C=Cc2cc3c(cc2O1)Oc1cc(O)ccc1C(O)=C3 [ARTORISTILBENE] | – | – | – | 10.7
